Legend:
Acetylcholinesterase = Acetylcholinesterase (Electrophorus electricus, UniProt O42275); test: Inhibition of electric eel AChE incubated for 15 mins using […] substrate by colorimetric Ellman's method
[1] = Selectivity index, ratio of IC50 for equine serum butyrylcholine esterase to IC50 for electric eel AChE
Cholinesterase = Cholinesterase (Equus caballus, UniProt P81908); test: Inhibition of equine serum butyrylcholine esterase incubated for 15 mins using S-butyrylthiocholine chloride substrate by colorimetric Ellman's method
in vitro = conditions: PAMPA, pH 7.4
[2] = Stability in Sprague-Dawley rat liver microsomes assessed as parent compound remaining at 2 uM measured 10 mins after microsomal reactions termination at pH 7.4 pre-incubated in presence of NADPH regenerating system by LC-MS method; format: ADME; conditions: read-out: Stability
Procedure, shortened: (§1)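 Compound added (2 µM final, from DMSO stock), 37 °C; time-0 aliquot and reaction quenched with ice-cold acetonitrile (acetaminophen internal standard) at 10 min, or 30 min for some compounds. Single time-point design; LC-MS (Q-Tof) analysis.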

[3] = Half life in Sprague-Dawley rat liver microsomes at 2 uM at pH 7.4 pre-incubated in presence of NADPH regenerating system measured 10 mins after microsomal reactions termination by LC-MS method; format: ADME; procedure, shortened: as §1
[4] = Stability in Sprague-Dawley rat liver microsomes assessed as parent compound remaining at 2 uM measured 30 mins after microsomal reactions termination at pH 7.4 pre-incubated in presence of NADPH regenerating system by LC-MS method; format: ADME; conditions: read-out: Stability
[5] = Half life in Sprague-Dawley rat liver microsomes at 2 uM at pH 7.4 pre-incubated in presence of NADPH regenerating system measured 30 mins after microsomal reactions termination by LC-MS method; format: ADME
[6] = Retention time of the compound by HPLC-UV method; format: physicochemical
Liver microsome [7] = test: Drug metabolism in Sprague-Dawley rat liver microsomes assessed as formation of monohydroxylated metabolite at 2 uM at pH 7.4 pre-incubated in presence of NADPH regenerating system measured after 10 to 30 mins by LC-MS method; format: ADME; conditions: pH 7.4, 2 µM; procedure, shortened: as §1
Liver microsome [8] = test: Drug metabolism in Sprague-Dawley rat liver microsomes assessed as formation of desmethylated metabolite at 2 uM at pH 7.4 pre-incubated in presence of NADPH regenerating system measured after 10 to 30 mins by LC-MS method; format: ADME; conditions: pH 7.4, 2 µM; procedure, shortened: as §1

Sequence of Cholinesterase (P81908 whole entry): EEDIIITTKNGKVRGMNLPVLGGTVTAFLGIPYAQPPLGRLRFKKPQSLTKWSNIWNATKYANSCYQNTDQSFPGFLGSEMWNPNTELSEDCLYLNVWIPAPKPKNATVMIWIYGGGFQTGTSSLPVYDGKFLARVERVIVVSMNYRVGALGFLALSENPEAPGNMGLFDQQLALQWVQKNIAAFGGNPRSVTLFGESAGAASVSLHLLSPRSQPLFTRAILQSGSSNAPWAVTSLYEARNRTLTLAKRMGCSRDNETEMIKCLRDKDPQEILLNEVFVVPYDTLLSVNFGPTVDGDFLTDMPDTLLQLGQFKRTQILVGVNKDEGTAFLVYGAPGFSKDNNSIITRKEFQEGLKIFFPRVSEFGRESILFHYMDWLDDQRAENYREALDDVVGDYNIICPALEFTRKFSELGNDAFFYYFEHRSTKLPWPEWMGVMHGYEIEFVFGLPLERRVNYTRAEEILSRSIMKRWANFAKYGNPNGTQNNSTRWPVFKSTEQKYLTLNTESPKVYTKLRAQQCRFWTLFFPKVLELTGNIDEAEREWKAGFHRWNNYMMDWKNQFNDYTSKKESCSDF
Sequence of Acetylcholinesterase (O42275 whole entry): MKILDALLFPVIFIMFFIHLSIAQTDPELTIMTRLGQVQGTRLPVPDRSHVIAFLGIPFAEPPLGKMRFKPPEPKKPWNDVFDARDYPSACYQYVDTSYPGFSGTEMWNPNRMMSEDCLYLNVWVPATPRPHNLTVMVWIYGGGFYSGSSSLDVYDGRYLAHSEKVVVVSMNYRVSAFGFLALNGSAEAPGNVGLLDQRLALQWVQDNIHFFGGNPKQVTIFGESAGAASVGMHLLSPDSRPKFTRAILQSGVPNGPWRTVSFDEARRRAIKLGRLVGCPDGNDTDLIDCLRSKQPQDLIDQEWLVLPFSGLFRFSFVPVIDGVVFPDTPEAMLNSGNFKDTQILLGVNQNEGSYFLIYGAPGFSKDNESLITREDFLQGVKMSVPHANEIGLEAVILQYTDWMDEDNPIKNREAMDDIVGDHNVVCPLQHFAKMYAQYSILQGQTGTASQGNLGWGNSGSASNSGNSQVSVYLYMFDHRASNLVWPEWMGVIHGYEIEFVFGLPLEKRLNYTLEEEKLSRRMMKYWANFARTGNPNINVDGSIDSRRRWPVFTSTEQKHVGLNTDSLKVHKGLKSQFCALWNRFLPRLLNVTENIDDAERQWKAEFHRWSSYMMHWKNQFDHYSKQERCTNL

| Compound | IC50 (Acetylcholinesterase) [µM] | Ratio IC50 [1] | IC50 (Cholinesterase) [µM] | also measured |
| --- | --- | --- | --- | --- |
| COc1ccc(/C=C2\Oc3cc(OCCCN(C)C)ccc3C2=O)cc1 | 15.7 | 1.99 | 31.2 |  |
| COc1ccc(/C=C2\Oc3cc(OCCN(C)C)ccc3C2=O)cc1 | 12 | 2.1 | 25.3 |  |
| COc1ccc(/C=C2\Oc3cc(OCCN4CCCCC4)ccc3C2=O)cc1 | 0.845 | 8.13 | 6.87 | Papp (in vitro): 20 ×10⁻⁶ cm/s; remaining at 10 min, 2 µM [2]: 53.6%; Retention_time: 4.5 min; half-life at 2 µM [3]: 11.2 min |
| CN(C)CCCOc1ccc(/C=C2\Oc3cc(O)ccc3C2=O)cc1 | 7.9 |  | > 100 |  |
| CN(C)CCOc1ccc(/C=C2\Oc3cc(O)ccc3C2=O)cc1 | 5.52 |  | > 100 |  |
| COc1cc(/C=C2\Oc3cc(OCCN4CCCC4)ccc3C2=O)cc(OC)c1OC | 0.643 | 18.2 | 11.7 |  |
| COc1ccc2c(c1)O/C(=C\c1ccc(OCCN(C)C)cc1Cl)C2=O | 12.4 | 1.93 | 23.9 |  |
| COc1ccc2c(c1)O/C(=C\c1ccc(OCCCN(C)C)c(Cl)c1)C2=O | 1.61 | 13.4 | 21.6 |  |
| O=C1/C(=C/c2ccncc2)Oc2cc(O)ccc21 | > 100 |  | > 100 |  |
| O=C1/C(=C/c2ccc(OCCN3CCCC3)c(Cl)c2)Oc2cc(O)ccc21 | 0.289 | 34.3 | 9.92 |  |
| O=C1/C(=C/c2ccc(OCCN3CCCC3)cc2)Oc2cc(O)ccc21 | 3.24 |  | > 100 |  |
| CCN(CC)C(=O)Oc1ccc2c(c1)O/C(=C\c1ccc(N(C)C)cc1)C2=O | > 100 |  | > 100 |  |
| COc1ccc2c(c1)O/C(=C\c1ccc(O)cc1)C2=O | > 100 |  | > 100 |  |
| COc1ccc2c(c1)O/C(=C\c1ccncc1)C2=O | > 100 |  | > 100 |  |
| O=C1/C(=C/c2ccc(OCCN3CCCCC3)cc2)Oc2cc(O)ccc21 | 2.23 |  | > 100 | Papp (in vitro): 10 ×10⁻⁶ cm/s; Retention_time: 3.6 min |
| COc1ccc2c(c1)O/C(=C\c1ccc(N(C)C)cc1)C2=O | 50.3 | 0.63 | 31.8 |  |
| COc1ccc2c(c1)O/C(=C\c1ccc(OCCN(C)C)cc1)C2=O | 1.97 | 13.1 | 25.9 |  |
| CCN(CC)C(=O)Oc1ccc2c(c1)O/C(=C\c1ccc(OC)cc1)C2=O | > 100 |  | 12.7 |  |
| CCN(CC)C(=O)Oc1ccc2c(c1)O/C(=C\c1ccc(OCCN3CCCCC3)cc1)C2=O | 0.652 | 11 | 7.17 | Papp (in vitro): 16.1 ×10⁻⁶ cm/s; remaining at 10 min, 2 µM [2]: 44.3%; Retention_time: 4.2 min; half-life at 2 µM [3]: 8.5 min |
| COc1ccc(/C=C2\Oc3cc(OCCN4CCCC4)ccc3C2=O)cc1 | 1.18 | 6.1 | 7.19 |  |
| COc1cc(/C=C2\Oc3cc(OCCN(C)C)ccc3C2=O)cc(OC)c1OC | 15.6 | 4.26 | 66.4 |  |
| CCN(CC)c1ccc(/C=C2\Oc3cc(O)ccc3C2=O)cc1 | > 100 |  | > 100 |  |
| COc1ccc2c(c1)O/C(=C\c1ccc(OCCCN(C)C)cc1Cl)C2=O | 15.1 | 2.26 | 34.1 |  |

| Compound | IC50 (Acetylcholinesterase) [µM] | Ratio IC50 [1] | IC50 (Cholinesterase) [µM] | also measured |
| --- | --- | --- | --- | --- |
| COc1ccc2c(c1)O/C(=C\c1ccc(OCCCN(C)C)cc1)C2=O | 2.44 | 12.5 | 30.4 |  |
| COc1cc2c(cc1OC)C(=O)C(CC1CCN(Cc3ccccc3)CC1)C2 (stereo not given) [DONEPEZIL] |  |  |  | remaining at 0.5 h, 2 µM [4]: 76.2%; half-life at 2 µM [5]: 76.5 min |
| CCN(CC)C(=O)Oc1ccc(/C=C2\Oc3cc(OC)ccc3C2=O)cc1 | 10.9 |  | > 100 |  |
| COc1ccc(/C=C2\Oc3cc(OC)ccc3C2=O)cc1 | > 100 |  | > 100 | Papp (in vitro): 9.8 ×10⁻⁶ cm/s; remaining at 10 min, 2 µM [2]: 41.4%; Retention_time: 3.9 min; half-life at 2 µM [3]: 7.9 min |
| COc1cc(/C=C2\Oc3cc(OCCCN(C)C)ccc3C2=O)cc(OC)c1OC | 9.88 |  | > 100 |  |
| COc1ccc(/C=C2\Oc3cc(O)ccc3C2=O)cc1 | > 100 |  | > 100 |  |
| COc1ccc2c(c1)O/C(=C\c1ccc(OCCN3CCCCC3)c(Cl)c1)C2=O | 0.16 | 49.4 | 7.9 | Papp (in vitro): 12.2 ×10⁻⁶ cm/s; remaining at 10 min, 2 µM [2]: 59.5%; Retention_time: 3.4 min; half-life at 2 µM [3]: 13.4 min |
| COc1ccc2c(c1)O/C(=C\c1ccc(OCCN3CCCCC3)cc1Cl)C2=O | 0.513 | 22.2 | 11.4 |  |
| Cn1c(=O)c2c(ncn2C)n(C)c1=O [CAFFEINE] |  |  |  | Retention_time [6]: 3.2 min |
| COc1ccc2c(c1)O/C(=C\c1ccc(OCCN3CCCC3)cc1)C2=O | 0.545 | 18.7 | 10.2 | Drug metabolism (Liver microsome [7]): metabolite_detected; Papp (in vitro): 24.7 ×10⁻⁶ cm/s; remaining at 10 min, 2 µM [2]: 25.3%; Retention_time: 3.6 min; half-life at 2 µM [3]: 5.1 min |
| CCN(CC)C(=O)Oc1ccc2c(c1)O/C(=C\c1ccc(OCCCN(C)C)cc1)C2=O | 3.29 | 1.85 | 6.1 |  |
| Cn1c(=O)c2[nH]cnc2n(C)c1=O.O [THEOPHYLLINE] |  |  |  | Retention_time [6]: 3.4 min |
| CCN(CC)C(=O)Oc1ccc2c(c1)O/C(=C\c1ccc(N(CC)CC)cc1)C2=O | > 100 |  | > 100 |  |
| CCN(CC)C(=O)Oc1ccc2c(c1)O/C(=C\c1ccc(OCCN(C)C)cc1)C2=O | 5.44 | 1.78 | 9.69 |  |
| COc1ccc2c(c1)O/C(=C\c1ccc(OCCN(C)C)c(Cl)c1)C2=O | 1.33 | 8.35 | 11.1 |  |
| CCN(CC)C(=O)Oc1ccc2c(c1)O/C(=C\c1ccc(OCCN3CCCC3)cc1)C2=O | 0.779 | 9.5 | 7.4 |  |
| C[C@]12CC[C@H]3[C@@H](CCC4=CC(=O)CC[C@@]43C)[C@@H]1CC[C@@H]2O [TESTOSTERONE] |  |  |  | remaining at 10 min, 2 µM [2]: < 0.001%; half-life at 2 µM [3]: 0.48 min |
| CN(C)c1ccc(/C=C2\Oc3cc(O)ccc3C2=O)cc1 | > 100 |  | > 100 |  |
| COc1ccc2c(c1)O/C(=C\c1ccc(OCCN3CCCCC3)cc1)C2=O | 0.348 | 25.5 | 8.87 | Papp (in vitro): 20 ×10⁻⁶ cm/s; remaining at 10 min, 2 µM [2]: 52.1%; Retention_time: 4.5 min; half-life at 2 µM [3]: 10.9 min |
| CCN(CC)c1ccc(/C=C2\Oc3cc(OC)ccc3C2=O)cc1 | > 100 |  | > 100 |  |
| COc1cc(/C=C2\Oc3cc(OCCN4CCCCC4)ccc3C2=O)cc(OC)c1OC | 0.422 | 14.6 | 6.15 | Drug metabolism (Liver microsome [7]): metabolite_detected; remaining at 0.5 h, 2 µM [4]: 61.9%; Drug metabolism (Liver microsome [8]): metabolite_detected; Papp (in vitro): 21.3 ×10⁻⁶ cm/s; half-life at 2 µM [5]: 43.8 min; Retention_time: 3.7 min |
| O=C1/C(=C/c2ccc(OCCN3CCCC3)cc2Cl)Oc2cc(O)ccc21 | 0.878 | 9.89 | 8.68 |  |
